The source made the active and inactive calls.
How the values were obtained:
Type in all cases: functional, cell-based
[1] = Cardioprotective activity against hypoxia-induced oxidative stress in rat H9c2 cells assessed as antioxidant activity by measuring increase in catalase activity at 1 uM preincubated for 8 hrs followed by H2O2 addition for 2 hrs by spectrophotometry
In short: (§1)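 H9c2 cells were pretreated with compound for 8 h, then given H2O2 (40 mM) in medium for 2 h. Measured read-outs were LDH leakage into the culture supernatant, MDA level, and SOD and catalase activities. Values are mean ± SEM of more than three independent experiments, versus model and control groups.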

[2] = Cardioprotective activity against hypoxia-induced oxidative stress mediated inflammation in rat H9c2 cells assessed as suppression of TNF-alpha in supernatant at 1 uM preincubated for 8 hrs followed by H2O2 addition for 2 hrs by ELISA
In short: (§2)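 TNF-α, IL-6 and IL-1β in the culture supernatant were quantified with ELISA kits. H9c2 cells were pretreated with compound for 8 h, then given 2 h H2O2 (40 mM). Values are mean ± SEM of more than three independent experiments, versus the H2O2 model group.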

[3] = Cardioprotective activity against hypoxia-induced oxidative stress in rat H9c2 cells assessed as antioxidant activity by measuring reduction in MDA levels at 1 uM preincubated for 8 hrs followed by H2O2 addition for 2 hrs by spectrophotometry; in short: as §1
[4] = Cardioprotective activity against hypoxia-induced oxidative stress mediated inflammation in rat H9c2 cells assessed as suppression of IL-1beta in supernatant at 1 uM preincubated for 8 hrs followed by H2O2 addition for 2 hrs in presence of leonurine by ELISA; in short: as §2
[5] = Cardioprotective activity against hypoxia-induced oxidative stress mediated inflammation in rat H9c2 cells assessed as suppression of TNF-alpha in supernatant at 1 uM preincubated for 8 hrs followed by H2O2 addition for 2 hrs in presence of leonurine by ELISA; in short: as §2
[6] = Cardioprotective activity against hypoxia-induced oxidative stress mediated inflammation in rat H9c2 cells assessed as suppression of IL-6 in supernatant at 1 uM preincubated for 8 hrs followed by H2O2 addition for 2 hrs by ELISA; in short: as §2
[7] = Cardioprotective activity against hypoxia-induced oxidative stress in rat H9c2 cells assessed as reduction in MDA levels at 1 uM preincubated for 8 hrs followed by H2O2 addition for 2 hrs in presence of leonurine by spectrophotometry; in short: as §1
H9c2 [8] = assay: Cardioprotective activity against hypoxia-induced cytotoxicity in rat H9c2 cells assessed as increase in cell viability at 1 uM preincubated for 8 hrs followed by H2O2 addition for 2 hrs by MTT assay
In short: (§3)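 H9c2 cells were pretreated with compound for 8 h, then exposed to H2O2 (40 mM) in culture medium for 2 h. Viability was read by MTT at 0.1, 1, 10 and 100 μM, relative to untreated control and H2O2-only model groups. Values are mean ± SEM of more than three independent experiments.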

[9] = Cardioprotective activity against hypoxia-induced oxidative stress in rat H9c2 cells assessed as antioxidant activity by measuring increase in SOD activity at 1 uM preincubated for 8 hrs followed by H2O2 addition for 2 hrs in presence of leonurine by spectrophotometry; in short: as §1
[10] = Cardioprotective activity against hypoxia-induced oxidative stress in rat H9c2 cells assessed as antioxidant activity by measuring increase in SOD activity at 1 uM preincubated for 8 hrs followed by H2O2 addition for 2 hrs by spectrophotometry; in short: as §1
[11] = Cardioprotective activity against hypoxia-induced oxidative stress mediated inflammation in rat H9c2 cells assessed as suppression of IL-6 in supernatant at 1 uM preincubated for 8 hrs followed by H2O2 addition for 2 hrs in presence of leonurine by ELISA; in short: as §2
[12] = Cardioprotective activity against hypoxia-induced oxidative stress mediated inflammation in rat H9c2 cells assessed as suppression of IL-1beta in supernatant at 1 uM preincubated for 8 hrs followed by H2O2 addition for 2 hrs by ELISA; in short: as §2
[13] = Cardioprotective activity against hypoxia-induced oxidative stress in rat H9c2 cells assessed as antioxidant activity by measuring increase in SOD activity at 1 uM preincubated for 8 hrs followed by H2O2 addition for 2 hrs in presence of aspirin by spectrophotometry; in short: as §1
[14] = Cardioprotective activity against hypoxia-induced oxidative stress mediated inflammation in rat H9c2 cells assessed as suppression of TNF-alpha in supernatant at 1 uM preincubated for 8 hrs followed by H2O2 addition for 2 hrs in presence of aspirin by ELISA; in short: as §2
[15] = Cardioprotective activity against hypoxia-induced oxidative stress mediated inflammation in rat H9c2 cells assessed as suppression of IL-6 in supernatant at 1 uM preincubated for 8 hrs followed by H2O2 addition for 2 hrs in presence of aspirin by ELISA; in short: as §2
[16] = Cardioprotective activity against hypoxia-induced oxidative stress in rat H9c2 cells assessed as reduction in MDA levels at 1 uM preincubated for 8 hrs followed by H2O2 addition for 2 hrs in presence of aspirin by spectrophotometry; in short: as §1
[17] = Cardioprotective activity against hypoxia-induced oxidative stress mediated inflammation in rat H9c2 cells assessed as suppression of IL-1beta in supernatant at 1 uM preincubated for 8 hrs followed by H2O2 addition for 2 hrs in presence of aspirin by ELISA; in short: as §2
[18] = Cardioprotective activity against hypoxia-induced oxidative stress in rat H9c2 cells assessed as antioxidant activity by measuring increase in catalase activity at 0.1 uM preincubated for 8 hrs followed by H2O2 addition for 2 hrs by spectrophotometry; in short: as §1
H9c2 [19] = assay: Increase in No level in rat H9c2 cells at 0.1 uM preincubated for 8 hrs followed by H2O2 addition for 2 hrs by ELISA
In short: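 NO concentration was measured in the culture supernatant of H9c2 cells. Cells were pretreated with compound for 8 h before 2 h H2O2 (40 mM) exposure. Values are mean ± SEM of more than three independent experiments, versus the model group.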

[20] = Cardioprotective activity against hypoxia-induced oxidative stress in rat H9c2 cells assessed as antioxidant activity by measuring reduction in MDA levels at 0.1 uM preincubated for 8 hrs followed by H2O2 addition for 2 hrs by spectrophotometry; in short: as §1
[21] = Cardioprotective activity against hypoxia-induced oxidative stress mediated inflammation in rat H9c2 cells assessed as suppression of IL-6 in supernatant at 0.1 uM preincubated for 8 hrs followed by H2O2 addition for 2 hrs by ELISA; in short: as §2
[22] = Cardioprotective activity against hypoxia-induced apoptosis in rat H9c2 cells assessed as reduction in Bax expression at 0.1 uM preincubated for 8 hrs followed by H2O2 addition for 2 hrs by Western blotting analysis
In short: (§4)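 Bax and Bcl-2 protein expression was measured in H9c2 cells pretreated with compound for 8 h, then injured with H2O2 (40 mM) for 2 h. Levels were compared with control and H2O2 model groups. Values are mean ± SEM of more than three independent experiments.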

H9c2 [23] = assay: Cardioprotective activity against hypoxia-induced cytotoxicity in rat H9c2 cells assessed as increase in cell viability at 0.1 uM preincubated for 8 hrs followed by H2O2 addition for 2 hrs by MTT assay; in short: as §3
[24] = Cardioprotective activity against hypoxia-induced oxidative stress in rat H9c2 cells assessed as antioxidant activity by measuring reduction in LDH leakage in supernatant at 0.1 uM preincubated for 8 hrs followed by H2O2 addition for 2 hrs by spectrophotometry; in short: as §1
[25] = Cardioprotective activity against hypoxia-induced oxidative stress mediated inflammation in rat H9c2 cells assessed as suppression of IL-1beta in supernatant at 0.1 uM preincubated for 8 hrs followed by H2O2 addition for 2 hrs by ELISA; in short: as §2
[26] = Cardioprotective activity against hypoxia-induced oxidative stress mediated inflammation in rat H9c2 cells assessed as suppression of TNF-alpha in supernatant at 0.1 uM preincubated for 8 hrs followed by H2O2 addition for 2 hrs by ELISA; in short: as §2
[27] = Cardioprotective activity against hypoxia-induced oxidative stress in rat H9c2 cells assessed as antioxidant activity by measuring increase in SOD activity at 0.1 uM preincubated for 8 hrs followed by H2O2 addition for 2 hrs by spectrophotometry; in short: as §1
[28] = Cardioprotective activity against hypoxia-induced apoptosis in rat H9c2 cells assessed as increase in Bcl-2 expression at 0.1 uM preincubated for 8 hrs followed by H2O2 addition for 2 hrs by Western blotting analysis; in short: as §4
[29] = Cardioprotective activity against hypoxia-induced apoptosis in rat H9c2 cells assessed as reduction in total apoptotic cells at 0.1 uM preincubated for 8 hrs followed by H2O2 addition for 2 hrs by Annexin-V FITC/propidium iodide staining based flow cytometry
In short: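 After 8 h compound pretreatment, H9c2 cells got a 2 h H2O2 (40 mM) insult. They were stained with Annexin V-FITC/PI and analysed by flow cytometry, counting total apoptotic cells including necrotic cells. Values are mean ± SEM of more than three independent experiments, versus model and control groups.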

H9c2 [30] = assay: Cardioprotective activity against hypoxia-induced cytotoxicity in rat H9c2 cells assessed as increase in cell viability at 0.1 to 100 uM preincubated for 8 hrs followed by H2O2 addition for 2 hrs by MTT assay; in short: as §3

Measured: Activity

CC(=O)Oc1ccccc1C(=O)O
active: [1] | [2] | [3] | [4] | [5] | [6] | [7] | H9c2 [8] | [9] | [10] | [11] | [12]

COc1cc(C(=O)OCCCCNC(=N)N)cc(OC)c1O
active: [1] | [2] | [13] | [3] | [14] | [15] | [6] | H9c2 [8] | [10] | [16] | [17] | [12]

COc1cc(C(=O)OCCCCNC(=N)N)cc(OC)c1OC(=O)CCNC(=O)c1ccccc1OC(C)=O
active: [18] | H9c2 [19] | [20] | [21] | [22] | H9c2 [23] | [24] | [25] | [26] | [27] | [28] | [29]

COc1cc(C(=O)OCCCCNC(=N)N)cc(OC)c1OC(=O)CCNC(=O)c1ccccc1O
active: H9c2 [30]

From ChEMBL document CHEMBL3861983, “Synthesis and biological evaluation of the codrug of Leonurine and Aspirin as cardioprotective agents” (Bioorg Med Chem Lett, 2016)
